Bioassay records from PubChem BioAssay.
STAT1 act – STAT1 signaling activators, primary screen, cell-based, HTS, luciferase reporter | NIH 3T3 STAT1-luciferase reporter, IFN-gamma, luminescence; 100% = IFN-gamma alone, no compound | activation (% of control), % at 5.5 µM | 200,000 tested, 2.6% active;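 active = activation above the screen-wide mean activation plus 3 SD, cut at about 130% in these data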
STAT3 act – IL-6 driven STAT3 reporter potentiators, primary screen, U3A cells, luciferase, luminescence, MLSCN library; IL-6 STAT3-luciferase reporter; 100% = signal with IL-6 EC80 alone; activation (% of control), % at 5.6 µM; 190,000 tested, 0.91% active; AID 871, 2007;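 active = activation above the screen-wide mean of compound activation plus 3 SD, cut at about 130% in these data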
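Test system: STAT3-luciferase reporter U3A cells; Detection: reporter luminescence signal; Times: 1 h compound pre-exposure, 6 h IL-6 stimulation, 37 °C; Benchmarks: IL-6-only high control; Also added: IL-6 stimulus at 33 ng/mL final.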
HSV augment – enhancers of HSV replication in host cells, fold increase, host cell viability | HSV replication augmentation in cells | 220,000 tested, 0.005% active | AID 1956, 2009 | maximum fold increase; in the data active = maximum fold increase above about 1.5; tested in PC3 cells
STAT3 inh – IL-6 driven STAT3 reporter inhibitors, primary screen, U3A cells, luciferase, luminescence, MLSCN library; IL-6 STAT3-luciferase reporter; host cell line lacks STAT1; inhibition, % at 5.5 µM; 190,000 tested, 0.89% active; AID 862, 2007;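 active = inhibition above the mean inhibition across all screened compounds plus 3 SD, cut at about 44% in these data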
STAT1 blocker – STAT1 signaling inhibitors, primary screen, cell-based, HTS, luciferase reporter. 200,000 tested, 0.35% active. inhibition, % at 5.5 µM. NIH 3T3 STAT1-luciferase reporter, IFN-gamma, luminescence;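 active = inhibition above a set limit, the mean inhibition across all tested compounds plus 3 SD, cut at about 34% in these data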
Cl transport mod – KCC2 cotransporter modulators, thallium flux, primary screen, cell-based, HEK293 KCC2, FluoZin-2 fluorescence, MLSMR; 190,000 tested, 2.2% active; B-score of Tl+ flux slope (higher = more flux/activation; lower = inhibition) at 10 µM; KCC2 cells, thallium flux FluoZin-2 fluorescence; Solute carrier family 12 member 5 (Homo sapiens), Q9H2X9;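 active = thallium flux slope and its plate-corrected score both differing from the plate sample mean at a set confidence after two filtering rounds, in either direction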;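 note: slope of fluorescence scaled to starting intensity during 10 to 20 s after thallium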
A number is an active result; n = inactive; x = no result given. In the library only some 5.5% were active in any assay of this set; here they are far more common.

SMILES	STAT1 act	STAT3 act	HSV augment	STAT3 inh	STAT1 blocker	Cl transport mod
c1ccc(-c2nc3ccccc3[nH]2)nc1	136.7	n	n	n	n	n
COc1ccccc1-c1noc(-c2cccs2)n1	129.7	n	n	n	n	n
Cc1ccc(C(=O)CSc2nnc(N)s2)c(C)c1	136.9	n	n	n	n	n
O=C(CSc1nnc(-c2ccccc2F)n1CCc1ccccc1)Nc1ccc2[nH]c(=O)[nH]c2c1	n	n	n	n	n	n
CCCCCOC(=O)Nc1nnc(CCC)s1	n	n	n	n	n	n
COc1cc(-c2n[nH]c(=S)n2/N=C/c2cccn2C)cc(OC)c1OC	x	x	n	x	x	n
COc1ccc(OC)c(/C=N/c2c(-c3ccc(O)c(OC)c3)nc3ccccn23)c1	n	n	n	n	n	n
Cc1ccc2ccc(C3C(=O)c4ccccc4C3=O)nc2c1	142	165	n	n	n	n
Cn1cccc1C(=O)Nc1nc(-c2ccccn2)cs1	135	n	n	n	n	n
c1ccc(-c2cnc(-c3cccnc3)o2)cc1	135	n	n	n	n	n
CCc1ccc(Nc2nnc(SCC(=O)Nc3ccc(C(=O)O)cc3)s2)cc1	x	x	n	x	x	n
COc1ccccc1-c1nc(-c2ccccn2)no1	n	n	n	75.0	35.6	x
C(=N\Nc1nc2ccccc2[nH]1)/c1ccc2c(c1)OCO2	141	n	n	n	n	n
CC(C)Oc1ccc(C(=O)NCc2cccs2)cc1	n	n	n	n	n	n
CC1=CC(C)=Nc2ccc(C)cc2N1	138.6	n	n	n	n	n
COc1ccc2c(c1)C=C(CN1CCN(C(C)C)C(CCO)C1)CO2 (stereo unspecified)	n	n	n	n	n	x
O=C(Nc1cnc2ccccc2c1)N1CCCCC1	135.0	n	n	n	n	n
CC(=O)c1ccc(NC(=O)Nc2ccc(Cl)cc2)cc1	133.2	n	n	n	n	n
CC(=O)c1cccc(NC(=O)C2C3C=CC(C3)C2C(=O)O)c1 (stereo unspecified)	n	n	n	n	n	n
CCc1ccc(OCCCC(=O)Nc2ccc(S(N)(=O)=O)cc2)cc1	n	n	n	n	n	n
CCc1ccc(-c2ccc(C(=O)O)cc2)nc1	n	n	n	n	n	n
Cc1cccc(-c2cc3nc4c(c(NCc5ccco5)n3n2)CCCC4)c1	135.3	n	n	n	n	n
COc1ccccc1N1CCN(C(=O)C2CC=CCC2C(=O)O)CC1 (stereo unspecified)	n	n	n	n	n	-3.57
CCN(CC)Cc1c(C(=O)N2CCc3ccccc3C2)nc2ccc(Cl)cn12	n	n	n	n	n	n
Cc1onc(-c2ccccc2)c1C(=O)NNC(=S)NC(=O)c1ccc(Br)cc1	n	n	n	n	n	19.6
SMILES	STAT1 act	STAT3 act	HSV augment	STAT3 inh	STAT1 blocker	Cl transport mod
O=c1[nH]c(SCc2nc3c(cnn3-c3ccccc3)c(=O)[nH]2)nc2ccccc12	n	159.6	n	n	n	n
COc1ccc(-c2cn3cc(C)ccc3n2)cc1F	n	n	n	87.2	63.2	n
CCS(=O)(=O)N1Cc2ccccc2CC1C(=O)Nc1nccs1 (stereo unspecified)	132.6	n	n	n	n	n
O=C(/C=C/c1cccs1)N1CCCCC1	130.1	n	n	n	n	n
Nc1nc(CSc2ncn(-c3ccccc3)n2)cs1	132	n	n	n	n	n
Cc1ccnc(N=Cc2nc(-c3ccccc3Br)oc2O)c1	142.3	n	n	n	n	n
O=[N+]([O-])c1ccc(N2CCC(O)CC2)nc1	n	n	n	n	n	n
COC(=O)c1ccccc1NC(=O)CSc1nc2cccnc2n1C	n	n	n	n	n	n
Oc1c(Cl)cc(Cl)c2c1NCCC2	n	n	x	n	n	14
CC1CN(S(=O)(=O)c2ccc(C(=O)Nc3nnc(-c4ccc5c(c4)CCCC5)o3)cc2)CC(C)O1 (stereo unspecified)	n	n	n	n	n	7.91
CC(=O)Nc1c(C(=O)O)[nH]c2ccccc12	n	n	n	n	n	n
Cc1nn(-c2ccc(F)cc2)c(Cl)c1/C=N/NC(=O)c1cccs1	142	n	n	n	n	n
COC(=O)c1cccnc1Oc1ccccc1	x	x	n	x	x	n
O=C(N/N=C/c1coc2ccccc2c1=O)c1cn(-c2ccccc2)nc1-c1ccc(F)cc1	n	n	n	n	n	n
O=C(Nc1ccc(N2CCOCC2)c(Cl)c1)c1ccc(F)cc1	n	n	n	n	n	n
C=CCNC(=S)Nc1sc2c(c1C(=O)OCC)CC(C)(CC)OC2 (stereo unspecified)	n	n	n	n	n	22.1
COc1cc(S(=O)(=O)NC2CCCCC2)c(C)cc1C	n	n	n	n	n	n
COc1ccc(/C=N/N2CCOCC2)cc1COc1ccc(Cl)cc1	n	n	n	n	n	n
O=C(Nc1nccs1)c1ccc(-c2cccc([N+](=O)[O-])c2)o1	143.2	n	n	n	n	n
C/C(=N\NC(=O)c1nn(C)c(C)c1Br)c1ccc(NC(=O)c2ccc(C)s2)cc1	132.7	n	n	n	n	x
FC(F)(F)c1nc(N2CCCC2)ncc1-c1nnnn1-c1ccc(Cl)cc1	n	n	n	n	n	n
Clc1cccc(/C=N/Nc2nc(Cl)nc3ccccc23)c1	145	n	n	n	n	n
Clc1ccccc1N/N=C/c1ccc2c(c1)OCO2	135	n	n	n	n	n
Clc1ccccc1-c1nc(-c2ccccc2)n[nH]1	131.9	n	n	n	n	n
Cc1ccc(N2CS(=O)(=O)/C(=C/N(C)C)C2=O)cc1	150	n	x	n	n	n
SMILES	STAT1 act	STAT3 act	HSV augment	STAT3 inh	STAT1 blocker	Cl transport mod
Cc1ccc(-c2nc(C)c(C(=O)O)s2)cc1	135.3	n	n	n	n	n
C(=C\c1nc(-c2cccnc2)no1)/c1ccccc1	145	n	n	n	n	n
CCN(CC)S(=O)(=O)c1cccc(C(=O)Oc2cccc(NC(=O)c3cccs3)c2)c1	n	n	x	n	n	n
Cc1ccc(-c2cc3ccccc3nc2N2CCCC2)cc1	n	n	n	n	n	x
N=C1C(c2nc3ccccc3s2)=C(O)CN1c1ccccc1	149	n	n	n	n	n
COc1ccc(-c2[nH]nc3oc(=O)c(CCO)c(C)c23)cc1	n	n	n	n	n	n
Cc1c(Br)c([N+](=O)[O-])nn1CCCC(=O)N1CCN(c2ccccc2)CC1	n	n	n	n	n	n
COc1cc(/C=N/Nc2nn3cnnc3c3ccccc23)ccc1O	n	n	n	57.5	36.2	n
Cc1ccccc1C(=O)Nc1ccc(Br)cn1	134	n	n	n	n	n
